According to article PMC7607594 (BMJ Open Diabetes Research & Care, 2020):

Columns and labels:
GLP-1r = molecular target: T1, GLP-1r (Sus scrofa, UniProt A0ACM8QMX0); assay: GLP-1r PET imaging with compartmental kinetic analysis; type: in vivo, Yucatan mini-pigs; conditions: 2-tissue compartment model, mean±SEM
T1 sequence (A0ACM8QMX0 24-463): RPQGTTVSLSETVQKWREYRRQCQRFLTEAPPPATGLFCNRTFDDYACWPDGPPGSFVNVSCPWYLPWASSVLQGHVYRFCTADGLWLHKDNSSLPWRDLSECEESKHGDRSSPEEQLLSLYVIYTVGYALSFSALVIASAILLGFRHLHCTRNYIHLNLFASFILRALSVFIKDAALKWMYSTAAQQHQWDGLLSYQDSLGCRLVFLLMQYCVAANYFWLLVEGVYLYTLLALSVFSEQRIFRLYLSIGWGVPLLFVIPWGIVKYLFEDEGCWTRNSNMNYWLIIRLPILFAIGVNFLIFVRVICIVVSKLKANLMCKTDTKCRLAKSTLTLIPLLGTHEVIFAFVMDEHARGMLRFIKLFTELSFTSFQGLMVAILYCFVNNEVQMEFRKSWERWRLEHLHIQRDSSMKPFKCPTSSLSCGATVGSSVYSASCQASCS
In short: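 Adult Yucatan mini-pigs, lean or obese, anesthetized; a 68Ga-labeled GLP-1r agonist radiotracer at 0.2 MBq/kg was given IV over 30 s. A dynamic abdominal PET-CT scan ran for 60 min in 30 frames, either fasted or at euglycemic–hyperinsulinemic clamp plateau (insulin 120 mU kg−1 h−1, 20% glucose). Arterial input came from an external arteriovenous loop gamma detector. Vs came from a 2-tissue compartment fit. Mean±SEM, unpaired t-test.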

[1] = ^68Ga-DOTA PET imaging of visceral blood flow; type: in vivo, Yucatan mini-pigs; conditions: for K1 (unidirectional transfer rate from blood to tissue): 1-tissue compartment model, mean±SEM
In short: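 Visceral perfusion was measured in anesthetized lean and obese Yucatan mini-pigs during the same session, after GLP-1r imaging. 68Ga-DOTA at 1.2 MBq/kg was given IV over 10 s, followed by a dynamic PET of 10 min in 46 frames. Arterial input came from an arteriovenous loop. Images were partial-volume corrected. K1 came from a one-tissue compartment fit. Mean±SEM, unpaired t-test.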

| Substance | GLP-1r binding potential (Vs, distribution volume of specific binding) (GLP-1r; duodenum, lean, fasted) [mL/ccm] | GLP-1r binding potential (Vs, distribution volume of specific binding) (GLP-1r; duodenum, lean, insulin (clamp plateau)) [mL/ccm] | GLP-1r binding potential (Vs, distribution volume of specific binding) (GLP-1r; duodenum, obese, fasted) [mL/ccm] | GLP-1r binding potential (Vs, distribution volume of specific binding) (GLP-1r; duodenum, obese, insulin (clamp plateau)) [mL/ccm] | GLP-1r binding potential (Vs, distribution volume of specific binding) (GLP-1r; pancreas, obese, fasted) [mL/ccm] | GLP-1r binding potential (Vs, distribution volume of specific binding) (GLP-1r; subcutaneous fat, lean, fasted) [mL/ccm] | GLP-1r binding potential (Vs, distribution volume of specific binding) (GLP-1r; subcutaneous fat, obese, fasted) [mL/ccm] | GLP-1r binding potential (Vs, distribution volume of specific binding) (GLP-1r; visceral fat, lean, fasted) [mL/ccm] | GLP-1r binding potential (Vs, distribution volume of specific binding) (GLP-1r; visceral fat, obese, fasted) [mL/ccm] | K1 (unidirectional transfer rate from blood to tissue) ([1]; duodenum, lean) [mL ccm^−1 min^−1] | K1 (unidirectional transfer rate from blood to tissue) ([1]; pancreas, obese) [mL ccm^−1 min^−1] | reduction of K1 for the flow-coded images ([1]; pancreatic level, obese versus lean animals) | K1 (unidirectional transfer rate from blood to tissue) ([1]; subcutaneous fat, lean) [mL ccm^−1 min^−1] | K1 (unidirectional transfer rate from blood to tissue) ([1]; subcutaneous fat, obese) [mL ccm^−1 min^−1] | K1 (unidirectional transfer rate from blood to tissue) ([1]; visceral fat, lean) [mL ccm^−1 min^−1] | K1 (unidirectional transfer rate from blood to tissue) ([1]; visceral fat, obese) [mL ccm^−1 min^−1] |
| --- | --- | --- | --- | --- | --- | --- | --- | --- | --- | --- | --- | --- | --- | --- | --- | --- |
| [^68Ga]Ga-DO3A-VS-Cys40-exendin-4 | 3.02±0.20 | 2.62±0.17 | 2.87±0.29 | 2.88±0.25 | 1.49±0.47 | 0.13±0.02 | 0.06±0.02 | 0.44±0.13 | 0.13±0.02 | – | – | – | – | – | – | – |
| ^68Ga-DOTA | – | – | – | – | – | – | – | – | – | 0.14±0.02 | 0.14±0.05 | about 90% | 0.08±0.03 | 0.01±0.01 | 0.02±0.01 | 0.03±0.01 |
